Assay results: ChEMBL document CHEMBL1138621, “Inhibition of tRNA-dependent ligase MurM from Streptococcus pneumoniae by phosphonate and sulfonamide inhibitors” (Bioorg Med Chem, 2009)
pIC50: −log10 of the molar value. The source made the active and inactive calls. The calls are words filed in the database; no cut-off is given here.

Legend:
[1] = Inhibition of penicillin-resistant Streptococcus pneumoniae 159 recombinant MurM by liquid scintillation counting; settings: for pIC50: read-out: IC50
[2] = system: Streptococcus pneumoniae; assay: Inhibition of penicillin-resistant Streptococcus pneumoniae 159 recombinant MurM at 1 mM by liquid scintillation counting
[3] = system: Streptococcus pneumoniae; assay: Antibacterial activity against penicillin- resistant Streptococcus pneumoniae 159 at 1 mM by NCCLS method; type: functional, organism-based
In short: (§1)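 Growth inhibition in liquid culture per NCCLS protocol, compounds at 1–5 mM final concentration; strains tested: S. pneumoniae 159 and pn16, S. aureus MRSA and MSSA, E. faecalis, M. flavus, E. coli.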

[4] = system: Staphylococcus aureus; assay: Antimicrobial activity against methicillin-resistant Staphylococcus aureus expressing femABX gene at 1 to 5 mM by NCCLS method; type: functional, organism-based; in short: as §1
[5] = system: Staphylococcus aureus; assay: Antimicrobial activity against methicillin-susceptible Staphylococcus aureus expressing femABX gene at 1 to 5 mM by NCCLS method; type: functional, organism-based; in short: as §1
[6] = system: Enterococcus faecalis; assay: Antimicrobial activity against Enterococcus faecalis expressing femABX gene at 1 to 5 mM by NCCLS method; type: functional, organism-based; in short: as §1
[7] = system: Micrococcus flavus; assay: Antimicrobial activity against Micrococcus flavus expressing femABX gene at 1 to 5 mM by NCCLS method; type: functional, organism-based; in short: as §1
[8] = target: T1, Alanine--tRNA ligase (Streptococcus pneumoniae serotype 4 (strain ATCC BAA-334 / TIGR4)) (UniProt Q97Q48); assay: Inhibition of Streptococcus pneumoniae alanyl tRNA synthetase expressed in Escherichia coli BL21 (DE3) assessed as formation of [3H]alanyl tRNA at 1 mM
T1 sequence (whole entry): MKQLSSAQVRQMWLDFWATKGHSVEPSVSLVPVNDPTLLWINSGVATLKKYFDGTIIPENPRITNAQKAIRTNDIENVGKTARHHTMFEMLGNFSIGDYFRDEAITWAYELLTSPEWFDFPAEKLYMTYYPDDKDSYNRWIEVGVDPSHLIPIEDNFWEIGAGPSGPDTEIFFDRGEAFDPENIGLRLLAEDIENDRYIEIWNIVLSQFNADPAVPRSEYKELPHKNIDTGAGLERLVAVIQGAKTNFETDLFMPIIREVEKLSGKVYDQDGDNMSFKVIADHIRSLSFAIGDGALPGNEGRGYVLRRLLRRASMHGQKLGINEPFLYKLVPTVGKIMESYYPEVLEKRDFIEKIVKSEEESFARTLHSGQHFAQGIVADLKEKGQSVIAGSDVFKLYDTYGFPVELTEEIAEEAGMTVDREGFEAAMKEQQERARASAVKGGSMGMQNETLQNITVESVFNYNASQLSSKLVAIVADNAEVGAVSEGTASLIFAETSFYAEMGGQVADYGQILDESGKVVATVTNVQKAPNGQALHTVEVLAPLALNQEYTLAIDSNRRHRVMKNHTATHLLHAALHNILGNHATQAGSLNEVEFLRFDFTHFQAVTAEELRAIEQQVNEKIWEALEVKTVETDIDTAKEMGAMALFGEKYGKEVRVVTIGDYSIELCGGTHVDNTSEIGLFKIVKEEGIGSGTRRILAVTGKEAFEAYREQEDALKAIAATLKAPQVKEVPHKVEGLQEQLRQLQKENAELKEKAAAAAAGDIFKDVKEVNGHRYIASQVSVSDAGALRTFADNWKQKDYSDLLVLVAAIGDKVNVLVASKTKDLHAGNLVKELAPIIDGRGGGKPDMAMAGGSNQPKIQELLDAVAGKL

[9] = target: T2, Serine--tRNA ligase (Streptococcus pneumoniae serotype 4 (strain ATCC BAA-334 / TIGR4)) (UniProt Q97SG0); assay: Inhibition of Streptococcus pneumoniae seryl tRNA synthetase expressed in Escherichia coli BL21 (DE3) assessed as formation of [3H]seryl tRNA at 1 mM
T2 sequence (whole entry): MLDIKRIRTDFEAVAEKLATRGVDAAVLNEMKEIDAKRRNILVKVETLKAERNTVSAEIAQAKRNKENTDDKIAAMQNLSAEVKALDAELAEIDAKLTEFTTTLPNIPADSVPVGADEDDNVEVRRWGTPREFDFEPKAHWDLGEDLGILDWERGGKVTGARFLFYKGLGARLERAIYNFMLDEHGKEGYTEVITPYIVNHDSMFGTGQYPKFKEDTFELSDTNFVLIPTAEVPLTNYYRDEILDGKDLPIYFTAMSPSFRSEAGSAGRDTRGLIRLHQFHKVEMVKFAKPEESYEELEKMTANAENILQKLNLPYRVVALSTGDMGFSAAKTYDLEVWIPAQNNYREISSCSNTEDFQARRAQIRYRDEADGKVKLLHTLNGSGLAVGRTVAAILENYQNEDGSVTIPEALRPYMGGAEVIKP

[10] = target: T1, Alanine--tRNA ligase (Streptococcus pneumoniae serotype 4 (strain ATCC BAA-334 / TIGR4)); assay: Inhibition of Streptococcus pneumoniae alanyl tRNA synthetase expressed in Escherichia coli BL21 (DE3) assessed as formation of [3H]alanyl tRNA at 100 uM
[11] = target: T2, Serine--tRNA ligase (Streptococcus pneumoniae serotype 4 (strain ATCC BAA-334 / TIGR4)); assay: Inhibition of Streptococcus pneumoniae seryl tRNA synthetase expressed in Escherichia coli BL21 (DE3) assessed as formation of [3H]seryl tRNA at 100 uM

CC(N)P(=O)(O)O[C@H]1[C@@H](O)[C@H](n2cnc3c(N)ncnc32)O[C@@H]1CO (stereo partly specified)
IC50 [1]: Not Active

CC(N)P(=O)(O)O[C@@H]1[C@H](O)[C@@H](CO)O[C@H]1n1cnc2c(N)ncnc21 (stereo partly specified)
inhibition [2]: 55%
pIC50 [1]: 3.11

COCCOP(=O)(NCCCC[C@H](NC(=O)OC(C)(C)C)C(=O)OC)C(C)NC(=O)OCc1ccccc1 (stereo partly specified)
Activity [2]: inactive

COC(=O)[C@H](CCCCNP(=O)(OC)C(NC(=O)OCc1ccccc1)c1ccccc1)NC(=O)OC(C)(C)C (stereo partly specified)
Activity [2]: inactive

CC(NC(=O)OCc1ccccc1)P(=O)(O)O[C@H]1C[C@H](n2cnc3c(N)ncnc32)O[C@@H]1CO (stereo partly specified)
inhibition [2]: 0%

CC(N)P(=O)(O)O[C@H]1C[C@H](n2cnc3c(N)ncnc32)O[C@@H]1CO[Si](C)(C)C(C)(C)C (stereo partly specified)
inhibition [2]: 0%

COc1ccc(C[C@H](N)C(=O)N[C@H]2[C@@H](O)[C@H](n3cnc4c(N(C)C)ncnc43)O[C@@H]2CO)cc1
inhibition [2]: 0%

CC(NC(=O)OCc1ccccc1)P(=O)(O)O[C@H]1C[C@H](n2cnc3c(NC(=O)c4ccccc4)ncnc32)O[C@@H]1CO[Si](C)(C)C(C)(C)C (stereo partly specified)
inhibition [2]: 0%

Nc1ncnc2c1ncn2[C@H]1C[C@H](OP(=O)(O)O)[C@@H](CO)O1
inhibition [2]: 15%

CCCCOP(=O)(NCCC)C(C)NC(=O)OCc1ccccc1 (stereo unspecified)
Activity [2]: inactive

CCCCOP(=O)(NCCCC[C@H](NC(=O)OC(C)(C)C)C(=O)OC)C(C)NC(=O)OCc1ccccc1 (stereo partly specified)
Activity [2]: inactive

CCCNP(=O)(OC)C(C)NC(=O)OCc1ccccc1 (stereo unspecified)
Activity [2]: inactive

COC(=O)[C@H](CCCCNP(=O)(OC)C(C)NC(=O)OCc1ccccc1)NC(=O)OC(C)(C)C (stereo partly specified)
Activity [2]: inactive

CC(NC(=O)OCc1ccccc1)P(=O)(O)O[C@H]1C[C@H](n2cnc3c(N)ncnc32)O[C@@H]1CO[Si](C)(C)C(C)(C)C (stereo partly specified)
inhibition [2]: 0%

CCCNP(=O)(OC)C(NC(=O)OCc1ccccc1)c1ccccc1 (stereo unspecified)
Activity [2]: inactive

CCCNP(=O)(OCCOC)C(C)NC(=O)OCc1ccccc1 (stereo unspecified)
Activity [2]: inactive

Nc1ncnc2c1ncn2[C@H]1C[C@H](O)[C@@H](CO)O1
inhibition [2]: 13%

CNC(=O)OC[C@H]1O[C@@H](n2cnc3c(N)ncnc32)C[C@@H]1OP(=O)(O)C(C)N (stereo partly specified)
inhibition [2]: 3%

CCCNP(=O)(OC)C(CC)NC(=O)OCc1ccccc1 (stereo unspecified)
Activity [2]: inactive

CC(N)P(=O)(O)O[C@H]1C[C@H](n2cnc3c(N)ncnc32)O[C@@H]1CO (stereo partly specified)
inhibition [2]: 95%
pIC50 [1]: 4.00
growth inhibition (GI) [3]: inactive
Activity [4]: inactive
Activity [5]: inactive
Activity [6]: inactive
Activity [7]: inactive
inhibition [8]: 22%
inhibition [9]: 28%
inhibition [10]: inactive
inhibition [11]: inactive
